AI-2 QS modul: Vibrio harveyi AI-2 quorum sensing modulators, primary screen, JMH597 strain, luminescence/OD600 ratio. Vibrio harveyi JMH597 AI-2 luminescence/OD600 ratio, 9 h; hits give low values; strain lacks LuxN and CqsS sensors; 0 = neutral-control median. activity change, % at 7.5 µM. 300,000 compounds, 0.4% hits. AID 2094, 2009; in the data active means activity change below about -75%, passing the limit was not always enough; inconclusive means no clear call, values can overlap the other calls;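 further: luminescence divided by OD600 gain over 9 h not by final OD600 alone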
NRP1-CendR mod: modulators of CendR peptide binding to NRP-1, primary screen, biochemical, fluorescence polarization, uHTS. inhibition, % at 25 µM. FAM-RPARPAR peptide binding to NRP-1. 360,000 compounds, 0.85% hits. Neuropilin-1 (Homo sapiens), O14786;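 active means inhibition or corrected inhibition above about 18%, plus a signal ratio from 0.5 to 1.5, limit read from the data, passing the limit was not always enough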
Target sequence (O14786 whole entry, looked up): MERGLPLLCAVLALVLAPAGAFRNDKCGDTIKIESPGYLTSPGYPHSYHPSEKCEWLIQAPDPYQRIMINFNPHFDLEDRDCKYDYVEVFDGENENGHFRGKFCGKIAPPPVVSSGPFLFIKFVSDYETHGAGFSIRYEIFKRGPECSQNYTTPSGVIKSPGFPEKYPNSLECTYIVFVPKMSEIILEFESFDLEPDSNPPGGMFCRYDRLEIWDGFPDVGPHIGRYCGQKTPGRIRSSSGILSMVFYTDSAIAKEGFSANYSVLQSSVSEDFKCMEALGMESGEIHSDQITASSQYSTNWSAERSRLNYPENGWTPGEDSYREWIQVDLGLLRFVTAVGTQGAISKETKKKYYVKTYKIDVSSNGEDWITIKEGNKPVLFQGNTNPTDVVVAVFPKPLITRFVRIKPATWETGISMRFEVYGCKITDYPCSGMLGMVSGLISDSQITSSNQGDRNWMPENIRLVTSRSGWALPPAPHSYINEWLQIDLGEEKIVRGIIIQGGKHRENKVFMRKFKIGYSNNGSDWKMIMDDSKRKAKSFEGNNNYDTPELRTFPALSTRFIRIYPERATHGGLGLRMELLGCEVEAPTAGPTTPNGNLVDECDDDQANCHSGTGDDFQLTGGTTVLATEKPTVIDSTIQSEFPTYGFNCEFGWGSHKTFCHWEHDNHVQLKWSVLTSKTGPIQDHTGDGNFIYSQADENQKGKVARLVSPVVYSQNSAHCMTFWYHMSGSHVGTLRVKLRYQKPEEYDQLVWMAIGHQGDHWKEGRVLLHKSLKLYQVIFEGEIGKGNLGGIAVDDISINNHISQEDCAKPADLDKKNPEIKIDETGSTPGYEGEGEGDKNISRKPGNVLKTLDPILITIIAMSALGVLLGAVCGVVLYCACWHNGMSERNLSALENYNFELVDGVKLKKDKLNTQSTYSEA
T cruzi inh: inhibitors of intracellular T. cruzi growth, primary screen, luminescence, NIH3T3 host cells; AID 1885, 2009; inhibition, % (concentration not given with the values); T. cruzi beta-gal in NIH3T3, 90 h; 300,000 compounds, 1.4% hits;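 active means mean inhibition across valid replicates above about 55%, limit read from the data; inconclusive means mean below that limit but half or more replicates reach it; inactive means mean below it, under half of replicates reach it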;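 further: signal also drops with host cell toxicity which is not excluded here; higher percent means less beta-gal luminescence so fewer parasites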
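System – NIH/3T3 host cells with β-galactosidase reporter T. cruzi · Doses – single 50 nL compound addition per well in DMSO · Reagent – 5000 T. cruzi trypomastigotes/well · Medium – Low-serum DMEM with 2% FBS · Timing – ≥90 h infection period, 3 h prior cell attachment · Evaluation – parasite load inhibition, % · Technique – GalScreen luminescence, 60 min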
CR mimetic SO: reduction of superoxide in aged yeast, primary screen, HTS | superoxide response (% of plate mean), % at 10 µM | 330,000 compounds, 0.18% hits | S. cerevisiae aged cells, superoxide DHE fluorescence; hits give low values;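 active means superoxide response under a set limit, about three screen SD below normal, cut at about 65% in these data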;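 further: yeast aged for seven days with compound at 30 °C before DHE staining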
HIF activator: HIF pathway transcriptional activators, primary screen, cell-based, U2OS HRE-luciferase, luminescence; U2OS HRE-luciferase reporter; normalized: DMSO 0%, desferrioxamine 100%; 300,000 compounds, 0.32% hits; AID 1910, 2009; activation, % at 7.5 µM (by protocol);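 active means mean activation of at least 10% of the iron chelator positive control signal, with at least half of replicates also reaching 10%; inconclusive means mean and replicate majority disagree about reaching 10%; inactive means mean and most replicates under 10%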
V-ATPase pHluor: regulators of yeast V-ATPase proton pumping, primary screen, pHLuorin cytosolic pH fluorescence. S. cerevisiae. response, % at 10 µM. AID 504577, 2011. 350,000 compounds, 0.37% hits; in the data active means response mostly above about 7.3%, no sharp cut-off; inactive means mostly below about 5.4%; further: actives read high
Each line names hits and unclear results; the compound was inactive in the other large screens. An excerpt weighted towards active compounds, which were near 3% of everything screened.

COc1ccc(C(=O)c2cn[nH]c2-c2ccc(C)cc2O)cc1	AI-2 QS modul -86.2
CCC(=O)Nc1ccc(S(=O)(=O)Nc2c(C)nc3nc[nH]n3c2=O)cc1	none
Cc1cccc(NC2=C/C(=N/S(=O)(=O)c3cccs3)c3ccccc3C2=O)c1	none (no result: AI-2 QS modul, T cruzi inh, HIF activator)
COc1ccc2c(c1)CCCC(Br)C2=O (centres undefined)	none (no result: AI-2 QS modul, T cruzi inh, CR mimetic SO, HIF activator)
COC(=O)c1cccc(NC(=O)Nc2ccc(Cl)c(Cl)c2)c1	T cruzi inh 55.2
CN1CCN(C2CCN(Cc3ccc(O)c4ncccc34)CC2)CC1	none (no result: AI-2 QS modul, T cruzi inh, HIF activator)
Cc1ccc(S(=O)(=O)N2C[C@H]3[C@H]4C(=O)N(c5ccccc5)C(=O)[C@H]4CC(=O)[C@H]3[C@@H]2c2ccccc2F)cc1	NRP1-CendR mod 25 (no result: AI-2 QS modul, T cruzi inh, CR mimetic SO, HIF activator, V-ATPase pHluor)
CC(C)c1cc(NC(=O)C(C)(C)C)cc(C(C)C)c1O	none
COc1ccc(C(=O)COC(=O)C(CCSC)NS(=O)(=O)c2ccc(Cl)cc2)cc1 (centres undefined)	NRP1-CendR mod 26
CCOC(=O)c1c(N)ssc1=S	none
CCN(CC(=O)Nc1ccccc1SC)Cc1nc2ccccc2c(=O)[nH]1	CR mimetic SO 62
O=C1C=C(O)C(n2cncn2)C(c2ccc(F)cc2)C1 (centres undefined)	none
CN1CCC(N(C)S(=O)(=O)c2ccc(NC(=O)COc3cccc(Cl)c3)cc2)CC1	T cruzi inh 56
O=C(CNC(=O)c1cccs1)c1ccc(Br)cc1	none
O=C(COC(=O)c1c(F)cccc1Cl)NC(=O)Nc1ccc2c(c1)OCCO2	none (no result: AI-2 QS modul, T cruzi inh, HIF activator)
COc1ccccc1CC(=O)Nc1cccc(C(=O)NN2C(=O)c3ccccc3C2=O)c1	none
O=C(Cc1ccccc1F)Nc1ccc(S(=O)(=O)Nc2ncccn2)cc1	AI-2 QS modul -76
CC(C)(CO)Cc1cc(C(C)(C)C)c(O)c(C(C)(C)C)c1	NRP1-CendR mod 17 (no result: AI-2 QS modul, T cruzi inh, HIF activator)
CCOC(=O)[C@H]1[C@H]2COc3ccccc3[C@@H]2N2C(=O)c3ccccc3NC(=O)[C@@]12C	none (no result: AI-2 QS modul, T cruzi inh, CR mimetic SO, HIF activator)
Cc1cc(OCCOCCN(C)CCO)cc(C)c1Cl	none
CCN(CC)CCNC(=O)c1ccc(N2CCCCC2)c(NS(=O)(=O)c2ccc(C)cc2)c1	none
Cc1ccc2oc(C(=O)NCC3CCOCC3)c(C)c2c1	NRP1-CendR mod 26
COC(=O)C1=C(C(=O)OC)[C@@H]2N(C)c3ccc(OC)cc3[C@@]23C[C@@H](C(=O)OC)N(C(=O)NCCBr)C3=N1	none (no result: NRP1-CendR mod, V-ATPase pHluor)
O=C(NNc1ccc([N+](=O)[O-])cc1[N+](=O)[O-])c1ccco1	none
Cc1ccc2nc(Cl)c3cc(C(=O)N(CCN(C)C)Cc4ccco4)sc3c2c1	T cruzi inh 56
COc1cccc(/C=N/NC(=O)c2ccc([N+](=O)[O-])cc2Cl)c1O	HIF activator 11
Cc1ccc(-n2ccnc2SCC(=O)O)c(C)c1	NRP1-CendR mod 31
O=[N+]([O-])c1ccc(O)c2cccnc12	none
Cc1cccc(-c2cc3nc(C)cc(C)n3n2)c1	none
CCOc1ccccc1OCCC(=O)Nc1ccc(F)c(Cl)c1	none
COc1ccc(C(NC(=O)C2CCN(CCCOc3ccccc3)CC2)c2ccccn2)cc1 (centres undefined)	none (no result: AI-2 QS modul, T cruzi inh, CR mimetic SO, HIF activator, V-ATPase pHluor)
COc1ccc([N+](=O)[O-])cc1NC(=O)COC(=O)C1CC1	T cruzi inh 56
Cc1ccc(S(=O)(=O)CC(=O)c2ccccc2)cc1	AI-2 QS modul -78.9
Cc1ccc(C(=O)NCC(=O)OCC(=O)c2ccc3c(c2)NC(=O)CO3)cc1	NRP1-CendR mod 31
CCOC(=O)c1cc2c(=O)n3ccccc3nc2n(C(C)C)c1=NC(=O)c1c(-c2c(F)cccc2Cl)noc1C	T cruzi inh 58
O=C(O)CCCCCCCCc1cn(Cc2ccc(C(=O)c3ccccc3)cc2)nn1	T cruzi inh 55.6
COC(=O)CN1C(=O)[C@H]2[C@@H](c3ccc(C)o3)N3C(=O)CN(CC4CC4)C(=O)[C@@]3(Cc3ccccc3)[C@H]2C1=O	HIF activator 287
CCN(CC)C1=CC(=[N+]2CCCC2)CC(C)(C)C1	T cruzi inh 64
COc1ccccc1N(CC(=O)N/N=C/c1ccc(SC)cc1)S(C)(=O)=O	none
Cc1ccc(F)cc1NC(=O)COC(=O)C1CC2CCCC(C1)C2=O (centres undefined)	NRP1-CendR mod 30 (no result: AI-2 QS modul, T cruzi inh, CR mimetic SO, HIF activator)
COc1ccc(C(=O)OCC(=O)N2CCN(C(=O)c3ccco3)CC2)c(OC)c1OC	none (no result: AI-2 QS modul, T cruzi inh, CR mimetic SO, HIF activator)
Cc1ccc(/C=N/N2CCN(c3ccc(Cl)cc3)CC2)o1	none (no result: AI-2 QS modul, T cruzi inh, HIF activator)
CC(OC(=O)CCSc1ccccc1)C(=O)Nc1ccc(S(N)(=O)=O)cc1 (centres undefined)	none
Cc1sc(NC(=O)c2ccco2)c(CN2CCC(C)CC2)c1C	HIF activator 51.0
CC1CCCCN1C(=O)CCS(=O)(=O)c1cc2c(cc1Cl)NC(=O)CO2 (centres undefined)	none
COC(=O)C1CCN(CC(=O)Nc2cc(Cl)ccc2OC)CC1	T cruzi inh 55 (no result: NRP1-CendR mod, V-ATPase pHluor)
c1ccc(CNc2c3ccccc3nc3ccccc23)cc1	T cruzi inh 57, HIF activator 20
Cc1ccccc1OCCNC(=O)/C=C/c1ccc([N+](=O)[O-])cc1	none
Cc1ccccc1OCCC(=O)Nc1ccc(S(=O)(=O)N(C)C2CCN(C)CC2)cc1	T cruzi inh 58
CC(=O)c1sc2nc(-c3ccccc3)cc(C)c2c1N	T cruzi inh 56
Cc1cccn2c(=O)c3cc(C(=O)NCc4ccco4)c(=N)n(CCc4ccccc4)c3nc12	none (no result: AI-2 QS modul, T cruzi inh, HIF activator)
O=C(CSC1=Nc2ccccc2C2CC=NN12)NCc1ccco1 (centres undefined)	none (no result: AI-2 QS modul, T cruzi inh, HIF activator)
CCCCn1nnnc1C1(C)CCC(=O)N1CCCn1ccnc1 (centres undefined)	none (no result: AI-2 QS modul, T cruzi inh, CR mimetic SO, HIF activator, V-ATPase pHluor)
COc1ccc(/C=N/NC(=O)c2cccc(NC(=O)c3ccccc3Cl)c2)c(OC)c1	NRP1-CendR mod 32
CCN(CC)CCNc1nc2ccccc2n1C	none
O=C(Nc1ccccc1)c1ccc(Nc2c([N+](=O)[O-])cc([N+](=O)[O-])c3ccccc23)cc1	T cruzi inh 65.9
Cc1ccc(CNC(=O)CCCC(=O)Nc2cc(C)on2)cc1	none
COc1ccc(-c2cc(C(F)(F)F)nc(SCC(=O)Nc3cc(C)on3)n2)cc1OC	NRP1-CendR mod 39.0
CCCN(CCC)S(=O)(=O)c1ccc(NC(=O)c2cc(C(=O)OC)cc([N+](=O)[O-])c2)cc1	T cruzi inh 74
CCOc1cccc(/C=N/NC(=O)c2ccc3c(c2)OCCO3)c1O	HIF activator 12

Screening results as filed in PubChem.
